Results on three compounds are retold here after ChEMBL document CHEMBL4145471, “New 1,5 and 2,5-disubstituted tetrazoles-dependent activity towards surface barrier of Candida albicans” (Eur J Med Chem, 2018).

Assay [1] deals with Candida albicans. In words: Antifungal activity against Candida albicans ATCC 90028 at 4 ug/ml after 18 hrs relative to control. In kind it is functional. The gist of the method: (§1)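 Planktonic broth microdilution per M27-A3 in MOPS-buffered RPMI 1640 (pH 7.0), final inoculum 1.8×10^3 cells/mL, compounds 0.0313–16 µg/mL from 1600 µg/mL stocks in ethanol or DMSO. Incubated at 35°C without agitation; OD405 read at 18 and 48 h. % inhibition was derived from test, sterility (no inoculum) and solvent growth-control wells. Amphotericin B at 0.5 µg/mL served as the 100% control.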

In assay [2] the test system is Candida albicans. Nature of the assay: Antifungal activity against Candida albicans ATCC 90028 at 0.5 ug/ml after 48 hrs relative to control. The format is functional. The method in brief:
as §1

Assay [3] concerns Candida albicans. Nature of the assay: Antifungal activity against Candida albicans ATCC 90028 at 0.0313 ug/ml after 48 hrs relative to control. The format is functional.
Assay [4] has as its system Candida albicans. Nature of the assay: Fungicidal activity against Candida albicans ATCC 90028 at 16 ug/ml after 48 hrs by M27-A3 microdilution method. In kind it is functional. The method in brief: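 After 48 h at 35°C in M27-A3 microdilution plates (compound at 16 µg/mL), 50 µL aliquots from treated and solvent-control wells were diluted 10^4 in PBS and plated on drug-free Sabouraud dextrose agar, then incubated 48 h at 35°C. Reduction R = lg CFU/mL control − lg CFU/mL treated; R ≥ 3 defined as fungicidal.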
(In broth dilution the organism is exposed to a series of concentrations in liquid medium.)

For assay [5], the system named is Candida albicans. In words: Synergistic antifungal activity against Candida albicans ATCC 90028 at 80 ug/ml after 48 hrs in presence of 80 ug/ml fluconazol by checkerboard assay relative to control. In kind it is functional. The note with it: ATCC 90028, 48 h, read-out: GI. The method in brief:
(§2)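 Checkerboard in C. albicans ATCC 90028, inoculum prepared per CLSI M27-A3 in RPMI. Fluconazole serially diluted 80-1.25 µg/mL across the plate against the partner compound at 80-1.25 µg/mL final. Incubated 48 h at 35°C. Metabolic activity read by XTT reduction at 475 nm (660 nm reference), given as % of the untreated growth control.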

Assay [6] has as its system Candida albicans. Nature of the assay: Synergistic antifungal activity against Candida albicans ATCC 90028 at 80 ug/ml after 48 hrs in presence of 10 ug/ml fluconazol by checkerboard assay relative to control. In kind it is functional. The method in brief: as §2
The subject of assay [7] is Candida albicans. In words: Synergistic antifungal activity against Candida albicans ATCC 90028 at 40 ug/ml after 48 hrs in presence of 40 ug/ml fluconazol by checkerboard assay relative to control. The note with it: ATCC 90028, 48 h, read-out: GI. The format is functional. The gist of the method: as §2
The subject of assay [8] is Candida albicans. Nature of the assay: Synergistic antifungal activity against Candida albicans ATCC 90028 at 20 ug/ml after 48 hrs in presence of 1.25 ug/ml fluconazol by checkerboard assay relative to control. In kind it is functional. The method in brief: as §2
In assay [9] the test system is Candida albicans. In words: Synergistic antifungal activity against Candida albicans ATCC 90028 at 1.25 ug/ml after 48 hrs in presence of 20 ug/ml fluconazol by checkerboard assay relative to control. In kind it is functional. The gist of the method:
(§3)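 Checkerboard per M27-A3 against ATCC 90028: fluconazole at 80–1.25 µg/mL horizontally and partner compound at 80–1.25 µg/mL vertically, 100 µL yeast inoculum per well, 35°C for 48 h. After 48 h, metabolic activity was measured by XTT reduction at 475 nm (660 nm reference) relative to untreated growth control. FIC index is the sum of the FICs; <1 was defined as synergism and >1 as antagonism.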

Assay [10] concerns Candida albicans. Nature of the assay: Synergistic antifungal activity against Candida albicans ATCC 90028 at 1.25 ug/ml after 48 hrs in presence of 1.25 ug/ml fluconazol by checkerboard assay relative to control. The format is functional. The note with it: ATCC 90028, 48 h, read-out: GI. The method in brief:
as §3

Assay [11] deals with Candida albicans. In words: Antifungal activity against Candida albicans ATCC 90028 assessed as inhibition of metabolic activity at 10 ug/ml after 48 hrs in presence of 5 ug/ml fluconazol by XTT assay relative to control. The format is functional. The note with it: values are per cent of control. The method in brief:
(§4)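 Checkerboard against strain ATCC 90028, inoculum per M27-A3: fluconazole 80-1.25 µg/mL on one axis, tetrazole 80-1.25 µg/mL on the other. Plates at 35°C for 48 h, then XTT metabolic reduction read at 475 nm (660 nm reference). Activity is the drop in mean absorbance against untreated growth control. FICs and their summed FIC index are taken at 50% reduction in metabolic activity.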
(In general: Tetrazolium assays rely on reduction of a dye to a coloured formazan, in cell work by metabolically active cells.)

In assay [12] the test system is Candida albicans. In words: Antifungal activity against Candida albicans ATCC 90028 assessed as inhibition of metabolic activity at 10 ug/ml after 48 hrs in presence of 2.5 ug/ml fluconazol by XTT assay relative to control. The format is functional. The note with it: values are per cent of control. The method in brief:
(§5)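 C. albicans ATCC 90028 in checkerboard: fluconazole serial dilutions (80-1.25 µg/mL) crossed with tetrazole (80-1.25 µg/mL final), M27-A3 inoculum in RPMI 1640, 35°C for 48 h. Metabolic activity measured by XTT reduction, read at 475 nm (660 nm reference). Activity expressed relative to untreated growth control absorbance.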

In assay [13] the test system is Candida albicans. In words: Antifungal activity against Candida albicans ATCC 90028 assessed as inhibition of metabolic activity at 10 ug/ml after 48 hrs in presence of 1.25 ug/ml fluconazol by XTT assay relative to control. In kind it is functional. The note with it: values are per cent of control. The gist of the method: as §4
Assay [14] has as its system Candida albicans. In words: Antifungal activity against Candida albicans ATCC 90028 assessed as inhibition of metabolic activity at 2.5 ug/ml after 48 hrs in presence of 5 ug/ml fluconazol by XTT assay relative to control. In kind it is functional. The note with it: values are per cent of control. The method in brief:
as §5

Assay [15] concerns Candida albicans. In words: Antifungal activity against Candida albicans ATCC 90028 assessed as inhibition of metabolic activity at 1.25 ug/ml after 48 hrs in presence of 10 ug/ml fluconazol by XTT assay relative to control. The format is functional. The note with it: values are per cent of control. The method in brief: as §4
For assay [16], the system named is Candida albicans. Nature of the assay: Antifungal activity against Candida albicans ATCC 90028 after 48 hrs in presence of fluconazol by XTT assay. The format is functional. The note with it: ATCC 90028, 48 h. The method in brief: as §4
Assay [17] concerns Candida albicans. In words: Synergistic antifungal activity against Candida albicans ATCC 90028 assessed as fluconazol FIC at 1.25 to 80 ug/ml after 48 hrs by checkerboard assay. The format is functional. The gist of the method:
as §3

The test system of assay [18] is Candida albicans. Nature of the assay: Antifungal activity against Candida albicans ATCC 90028 assessed as metabolic activity at 20 ug/ml after 48 hrs in presence of 80 ug/ml fluconazol by XTT assay relative to control.
In assay [19] the test system is Candida albicans. In words: Antifungal activity against Candida albicans ATCC 90028 assessed as metabolic activity at 20 ug/ml after 48 hrs in presence of 40 ug/ml fluconazol by XTT assay relative to control.
Assay [20] concerns Candida albicans. In words: Antifungal activity against Candida albicans ATCC 90028 assessed as metabolic activity at 10 ug/ml after 48 hrs in presence of 40 ug/ml fluconazol by XTT assay relative to control.
Assay [21] concerns Candida albicans. Nature of the assay: Antifungal activity against Candida albicans ATCC 90028 assessed as metabolic activity at 40 ug/ml after 48 hrs in presence of 1.25 ug/ml fluconazol by XTT assay relative to control.
The subject of assay [22] is Candida albicans. Nature of the assay: Antifungal activity against Candida albicans ATCC 90028 assessed as metabolic activity at 1.25 ug/ml after 48 hrs in presence of 1.25 ug/ml fluconazol by XTT assay relative to control. The note with it: ATCC 90028, 48 h.

Structures are written as SMILES.

Turning to `Cc1ccc(-c2nnn(CCCN3CCOCC3)n2)cc1`, the Activity is 99.75% in assay [1], 99.18% in assay [2], 99.56% in assay [3] and 0.56 log10CFU/ml in [4]. Besides, in [5], the inhibition of growth at 80 µg/mL was determined as 99.5%. The “growth inhibition (GI)” value is 99.8% in assay [6], 98.75% in assay [8] and 99.46% in assay [9]. Further, in [7], the inhibition of growth at 40 µg/mL was 99.5%. The inhibition of growth at 1.25 µg/mL in assay [10] is 99%. In addition, the residual activity in assay [11], in assay [12], in [13], in assay [14] and in assay [15] was 100% in each case. The MIC – broadly, the least concentration at which growth counts as inhibited – in [16] is 20 µg/mL. Also, the FIC in assay [17] is reported as 5. The Metabolic activity is 69.42% in assay [18], 93.5% in assay [19], 100% in [20] and 40.06% in assay [21]. The metabolic activity at 1.25 µg/mL in [22] came to 74.3%.
Regarding `ClCCCn1nnnc1-c1ccccc1Cl`, the Activity in [1] is listed as 99.62%; in assay [2] it was 99.22%; in assay [3] it was 99.38%; in assay [4], 0.18 log10CFU/ml. Moreover, in [5], the inhibition of growth at 80 µg/mL worked out at 99.8%. The “growth inhibition (GI)” value is on record as 99.78% in [6], 100% in assay [8] and 99.58% in [9]. For the same compound, in assay [7], the inhibition of growth at 40 µg/mL was determined as 99.4%. Moreover, in [10], the inhibition of growth at 1.25 µg/mL turned out to be 99.7%. The residual activity (as a rule, what remains of the control signal, in per cent) was 100% in assay [11]; 79.69% in assay [12]; 73.65% in assay [13]; 100% in assay [14]; 62.08% in [15]. The MIC in [16] was 80 µg/mL. In addition, the FIC in assay [17] turned out to be 5. Further, the “fold change (FC)” value in assay [17] is reported as 5. Moreover, the Metabolic activity in assay [18] turned out to be 81.77%; in assay [19], 82.92%; in [20], 100%; in assay [21] it was 13.59%. In addition, the metabolic activity at 1.25 µg/mL in assay [22] is 86.4%.
With `CCOC(=O)CCn1nnc(-c2ccccc2)n1`, the Activity turned out to be 99.96% in [1], 99.31% in assay [2], 99.12% in assay [3] and 0.33 log10CFU/ml in assay [4]. In addition, in assay [5], the inhibition of growth at 80 µg/mL was 99.6%. Moreover, the “growth inhibition (GI)” value came to 99.84% in assay [6], 99.79% in assay [8] and 99.65% in [9]. For the same compound, the inhibition of growth at 40 µg/mL in assay [7] was found to be 99.5%. Moreover, the inhibition of growth at 1.25 µg/mL in assay [10] worked out at 99.8%. The residual activity is given as 100% in assay [11]; 71.14% in assay [12]; 90.58% in assay [13]; 95.38% in [14]; 74.44% in assay [15]. In addition, the MIC in assay [16] was found to be 80 µg/mL. Moreover, the FIC in assay [17] stood at 5. In addition, the Metabolic activity amounted to 94.76% in [18], 99.65% in assay [19], 94.14% in assay [20] and 66.6% in assay [21]. Moreover, in assay [22], the metabolic activity at 1.25 µg/mL worked out at 87%.
